In brackets after ≈: the same amount, converted by molar mass.
Legend:
Experiment in all cases: Susceptibility testing
Assay type in all cases: cell-based
[1] = test system: Enterobacter cloacae (AmpC overproducer); conditions: read-out: Minimum inhibitory concentrations (MICs; μg/mL) Enterobacter cloacae
How it was run: (§1)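 Broth susceptibility testing of clinical isolates resistant to third-generation cephalosporins, run and read per CLSI guidelines. […] Compounds were dissolved in DMSO and diluted into Mueller Hinton medium, with DMSO kept below 5%. Values are the average of three independent experiments.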

[2] = test system: Citrobacter freundii (AmpC overproducer); conditions: read-out: Minimum inhibitory concentrations (MICs; μg/mL) Citrobacter freundii
How it was run: as §1

[3] = test system: Escherichia coli (TEM-3) ESBL producer; conditions: read-out: Minimum inhibitory concentrations (MICs; μg/mL) Escherichia coli (TEM-3)
How it was run: as §1

[4] = test system: Escherichia coli (CTX-M-14) ESBL producer; conditions: read-out: Minimum inhibitory concentrations (MICs; μg/mL) Escherichia coli (CTX-M-14)
How it was run: as §1

CO/N=C(\C(=O)N[C@@H]1C(=O)N2C(C(=O)O)=C(COC(C)=O)CS[C@H]12)c1csc(N)n1 [Cefotaxime, cefotaxime]
MIC [1]: 64 µg/mL (≈ 141 µM) | MIC [2]: 16 µg/mL (≈ 35.1 µM) | MIC [3]: 8 µg/mL (≈ 17.6 µM) | MIC [4]: 256 µg/mL (≈ 562 µM)
